# Measurements published in PubChem BioAssay AID504348 (Broad Institute, 2011).
# Inconclusive results are not listed. Activity calls are given as the source filed them.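 The calls were made as follows: active = dose curve reaching 10% of the positive control caspase signal at or below the top valid dose; inconclusive = no clear call, values can overlap the other calls; inactive = reverse-direction response, or no crossing within range.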
# Test: apoptosis induction in Mcl1-reliant human cancer line – cell-based, HMC 1-8, luminescence, dry powder, set 3, counter-screen for A1 inhibitor project, dose response (AID 504348)
# Settings: HMC 1-8 cells, caspase-Glo luminescence, 4 h; series mostly up to 35 µM
# Procedure, shortened: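 Material: HMC 1-8 human cancer line, low A1; Input: 2500 cells/well; Medium: RPMI-1640 plus 10% FBS; Doses: compound added by pin transfer; Schedule: 4 h compound at 37 °C, 1 h reagent at RT; Signal: CaspaseGlo luminescence; Read-out basis: caspase activation.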
row,Compound,outcome
1,C/C(=N\Nc1nc(N2CCCCC2)nc(N2CCCCC2)n1)c1ccc(F)cc1,inactive
2,CCn1c(=O)c([N+](=O)[O-])c(Sc2ccc(C)cc2)c2ccccc21,inactive
3,O=c1[nH]c2ccccc2c(Cl)c1[N+](=O)[O-],inactive
4,COc1ccc(CCNc2nc(N3CCCC3)nc(N3CCCC3)n2)cc1OC,inactive
5,COc1ccc(CCNc2nc(N3CCOCC3)nc(N3CCOCC3)n2)cc1OC,inactive
6,COc1nc2ccccc2c(Sc2ccc(C)cc2)c1[N+](=O)[O-],inactive
7,COCCn1c(=O)c([N+](=O)[O-])c(Sc2ccc(C)cc2)c2ccccc21,inactive
8,Cc1ccc(Sc2c([N+](=O)[O-])c(=O)n(Cc3ccccc3)c3ccccc23)cc1,inactive
9,COc1ccc(N2CCN(c3nc(NCCc4ccc(OC)c(OC)c4)nc(N4CCOCC4)n3)CC2)cc1,inactive
10,Cn1c(=O)c(Sc2ccccn2)c(Sc2ccccn2)c2ccccc21,inactive
11,O=C(COc1ccc(Cl)cc1Cl)NNc1nc(N2CCOCC2)nc(N2CCOCC2)n1,inactive
